# Data reported in ChEMBL document CHEMBL4689842, “EUbOPEN Chemogenomics Library wave 1” (2021).
# Several values for one entry are separate records, joined by “and”; a condition that tells them apart may be missing. Equal values may be shown once.
# Test system: U2OS
# Assay: Multiplex assay against U2OS
# Format: toxicity, cell-based
# Conditions: human
# How it was run: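 Hoechst33342, BioTracker Green Microtubule Cytoskeleton Dye, MitoTracker Red and Annexin V Alexa Fluor 680 were added to live cells at seeding, and imaging on a CQ1 microscope at 37°C and 5% CO2 followed compound addition. Gating by CellPathfinder machine learning separated cells into Hoechst high-intensity objects or normal cells, then normal cells into healthy, pyknosed or fragmented nuclei, then pyknosed cells into mitotic or apoptotic. Per cents of healthy-nucleus cells are reported for the tubulin, mitochondrial-mass and membrane-permeability phenotypes.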
# [1] = 12 h, 1 µM, compound concentration 1 uM, replicate 1
# [2] = 12 h, 1 µM, compound concentration 1 uM, replicate 2
# [3] = 12 h, 10 µM, compound concentration 10 uM, replicate 1
# [4] = 12 h, 10 µM, compound concentration 10 uM, replicate 2
# [5] = 24 h, 1 µM, compound concentration 1 uM, replicate 1
# [6] = 24 h, 1 µM, compound concentration 1 uM, replicate 2
# [7] = 24 h, 10 µM, compound concentration 10 uM, replicate 1
# [8] = 24 h, 10 µM, compound concentration 10 uM, replicate 2
smiles,measurement,setting,value
CNCc1ccc(-c2cc(-c3nc(-c4ccc(S(=O)(=O)C(C)C)cc4)cnc3N)on2)cc1 [BERZOSERTIB],Population Apoptotic (%),[1],16% and 46%
same,Population Healthy Nuclei (%),[1],6% and 0%
same,Population Hoechst High Intensity Objects (%),[1],31% and 81%
same,Population Membrane Permeable-Phenotype (%),[1],46% and 20%
same,Population Mitochondria Different-Phenotype (%),[1],40% and 20%
same,Population Mitotic Cells (%),[1],83% and 53%
same,Population Tubulin-Different-Phenotype (%),[1],40% and 80%
same,Total Cell Count,[1],185 and 523
same,Population Apoptotic (%),[2],10%
same,Population Fragmented Nuclei (%),[2],41% and 95%
same,Population Healthy Nuclei (%),[2],10% and 1%
same,Population Hoechst High Intensity Objects (%),[2],52% and 83%
same,Population Membrane Permeable-Phenotype (%),[2],42% and 55%
same,Population Mitotic Cells (%),[2],89%
same,Population Normal (%),[2],47% and 16%
same,Population Pyknosed Nuclei (%),[2],48%
same,Population Apoptotic (%),[3],17% and 38%
same,Population Healthy Nuclei (%),[3],4% and 0%
same,Population Hoechst High Intensity Objects (%),[3],49% and 82%
same,Population Membrane Permeable-Phenotype (%),[3],58% and 75%
same,Population Mitochondria Different-Phenotype (%),[3],25% and 0%
same,Population Mitotic Cells (%),[3],82% and 61%
same,Population Normal (%),[3],50% and 17%
same,Population Tubulin-Different-Phenotype (%),[3],41% and 50%
same,Population Apoptotic (%),[4],11%
same,Population Fragmented Nuclei (%),[4],39% and 97%
same,Population Healthy Nuclei (%),[4],9% and 1%
same,Population Hoechst High Intensity Objects (%),[4],45%
same,Population Membrane Permeable-Phenotype (%),[4],31% and 62%
same,Population Mitochondria Different-Phenotype (%),[4],5% and 12%
same,Population Mitotic Cells (%),[4],88%
same,Population Normal (%),[4],54%
same,Population Apoptotic (%),[5],50%
same,Population Healthy Nuclei (%),[5],0% and 11%
same,Population Hoechst High Intensity Objects (%),[5],81% and 50%
same,Population Membrane Permeable-Phenotype (%),[5],50% and 61%
same,Population Mitotic Cells (%),[5],50%
same,Population Normal (%),[5],18% and 49%
same,Population Tubulin-Different-Phenotype (%),[5],50% and 61%
same,Total Cell Count,[5],432 and 192
same,Population Apoptotic (%),[6],28%
same,Population Fragmented Nuclei (%),[6],37% and 97%
same,Population Hoechst High Intensity Objects (%),[6],56% and 82%
same,Population Membrane Permeable-Phenotype (%),[6],38% and 44%
same,Population Mitochondria Different-Phenotype (%),[6],33% and 11%
same,Population Mitotic Cells (%),[6],71%
same,Population Normal (%),[6],43% and 17%
same,Population Pyknosed Nuclei (%),[6],41%
same,Population Tubulin-Different-Phenotype (%),[6],47% and 55%
same,Total Cell Count,[6],92 and 244
same,Population Apoptotic (%),[7],33% and 22%
same,Population Fragmented Nuclei (%),[7],19%
same,Population Healthy Nuclei (%),[7],10%
same,Population Hoechst High Intensity Objects (%),[7],59%
same,Population Membrane Permeable-Phenotype (%),[7],61%
same,Population Mitotic Cells (%),[7],66% and 77%
same,Population Normal (%),[7],40%
same,Population Pyknosed Nuclei (%),[7],70%
same,Population Tubulin-Different-Phenotype (%),[7],75%
same,Population Apoptotic (%),[8],14% and 40%
same,Population Fragmented Nuclei (%),[8],38% and 98%
same,Population Healthy Nuclei (%),[8],15% and 0%
same,Population Hoechst High Intensity Objects (%),[8],51% and 82%
same,Population Mitochondria Different-Phenotype (%),[8],21% and 16%
same,Population Mitotic Cells (%),[8],85% and 60%
same,Population Normal (%),[8],48% and 17%
same,Population Tubulin-Different-Phenotype (%),[8],36% and 66%
